# Assay: Toxicity liver stage against HepG2, at 10uM
# Assay type: cell-based
# Set-up: test concentration 10 uM, cell line HepG2-A16-CD81EGFP
# Settings: human, HepG2-A16-CD81EGFP cells; read-out: INHIBITION
# Outline: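 Uninfected HepG2-A16-CD81EGFP cells, 3 × 10^3 per well, 1536-well, plated on prespotted compound at 10 μM final, parasite-free screening media added to match infected plates; puromycin 10 μM positive, DMSO 0.5% negative; run in parallel with 48 h PbLuc assay at 37 °C, 5% CO2; viability by CellTiter-Glo luminescence, normalized to controls.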
row,SMILES,cytotoxicity at 10 µM [%]
1,Cc1oncc1C(=O)N[C@@H]1CN(Cc2ccoc2)C[C@@H]2CCCO[C@@H]21,-108
2,Oc1nc(N2CCCC2)nc2c1CCN(Cc1ccsc1)CC2,-12
3,CCCn1ncc(C(=O)N(CCOC)Cc2c(C)nn(CC)c2C)c1C,-4.97
4,COc1ccc(NC(=O)NC(C)c2nc[nH]n2)cc1 (stereo not given),-7.71
5,N#Cc1ccc(S(=O)(=O)NC(=O)COc2ccc3c(c2)CCC3)cc1,-9.36
6,O=C(NCC1CC1)c1cc2c(s1)CCN2c1ncccn1,-101
7,O=C(c1sccc1Br)N(Cc1cccnc1)C1CC1,-4.07
8,CCCNC(=O)c1cnc(N(C)C)nc1COC,3.17
9,CS(=O)(=O)NCC1CCCN(C(=O)Nc2cccnc2N2CCCC2)C1 (stereo not given),3.85
10,CO[C@@]1(C)C[C@@H](O)C12CCN(C(=O)CCn1c(C)cccc1=O)CC2,3.43
11,CCC(O)(CNCc1cc[nH]n1)c1ccc(Br)cc1 (stereo not given),2.69
12,C[S+]([O-])CCNC(=O)N1CCSC2(CCCCC2)C1 (stereo not given),-0.363
13,Cc1ccsc1-c1nc(CN(C)Cc2cc[nH]n2)c(C)o1,10.3
14,CN(CC(=O)Nc1ccccc1)C(=O)CN(C)c1ccc(Cl)cn1,-1.83
15,O=C1NC2(CCNCC2)CC1c1ccccc1 (stereo not given),-72.7
16,Cc1ccc(-c2csc(N)c2C#N)cc1,-1.61
17,Cc1cc(CNC(=O)CCCN2CCCCC2)n(C)n1,-10.3
18,CSCC(C)(O)CNC(=O)c1cc(Br)ccc1Cl (stereo not given),-25.1
19,O=C(c1ccco1)N1CC[C@@H]2O[C@H](COCCN3CCCC3)CC[C@@H]21,-100
20,CC(C)N1CCC(C(=O)N2CCC(c3ccc(F)cc3)C2)CC1 (stereo not given),-58.1
21,CN(Cc1nc2ccsc2c(=O)[nH]1)C[C@@H]1CCCN2CCCC[C@H]12,-7.33
22,O=C(c1cn(CC(=O)N2CCCCC2)c2ccccc12)C1CC1,9.14
23,CN(Cc1ccc(Br)s1)Cn1nc(-c2ccc(F)cc2)oc1=O,1.64

row,SMILES,cytotoxicity at 10 µM [%]
1,Cc1nc(CN2C(=O)CC[C@@H]3[C@H]2CCN3C2CCOCC2)cs1,-147
2,N#Cc1cn(C2CC2)c(=O)n(Cc2noc(-c3ccsc3)n2)c1=O,0.836
3,O=C(C1CCOC1)N1CCC2(CCN(Cc3nccs3)CC2)CC1 (stereo not given),-73.3
4,CC1CN(C)c2ccccc2CN1C(=O)c1cnsn1 (stereo not given),0.736
5,COCCN1CCN(c2cccc(C)n2)Cc2ccc(C)nc21,-106
6,Cn1cnc2c1CCN(CCOc1ccc(C#N)cc1)C2,-9.47
7,Cc1ccc(-c2cnn(CC(=O)NC(C)C)c2)cc1,0.724
8,Cc1nc(CNC(=O)NC2CCN(c3cccc(Cl)c3)C2)no1 (stereo not given),0.636
9,COc1cc(N2CC[C@@H](OC)[C@@H]2Cc2ccccc2)ncn1,-138
10,COCCN(C)CC(=O)N1C[C@@H](NC(C)=O)[C@H](c2ccc(OC)cc2)C1,1.45
11,CCCc1nnnn1Cc1cn2c(C)cccc2n1,-8.51
12,CNC(=O)CC1CCN(C(=O)NCc2cn3c(C)cccc3n2)CC1,3.88
13,Cc1ccc(C(F)(F)F)cc1NC(=O)C1CCCN1 (stereo not given),4.28
14,CN(Cc1ccccc1)CC(O)Cn1cnc2ccsc2c1=O (stereo not given),-2.89
15,CCc1nccn1C1CCCN(C(=O)c2ccc(-n3ccnc3)cc2)C1 (stereo not given),-10.8
16,Fc1cccc(-c2nnn3c2COC(CNCc2ccsc2)C3)c1 (stereo not given),-1.52
17,COc1ccc(Cc2nc3c([nH]2)CC(C)(C)CNC3=O)cc1OC,-3.04
18,C=Cn1ncc(CN2C[C@@H]3CCCN3C[C@@H]2Cc2ccccc2)c1C,-5.74
19,Cn1cc(C2CC(=O)NC23CCN(C(=O)c2ccc[nH]2)CC3)cn1 (stereo not given),8.94
20,O=S(=O)(N[C@H]1CC[C@H]1NC1Cc2ccccc2C1)c1cccnc1,1.24
21,O=C(CCc1nc(Cl)n[nH]1)N1CCC2(CCCN(CC3CCC3)C2=O)C1 (stereo not given),-5.3
22,COCCCC1(CO)CCCN(Cc2ccc(F)c(OC)c2)C1 (stereo not given),-142
